Assay results taken from paper PMC2834294 (Chemistry & biology, 2010).

Tests used:
Type in all cases: cell-based
[1] = target: T1, TRPML3 coexpressed with TRPML1 (Homo sapiens, UniProt Q8TDD5); experiment: Calcium imaging, HEK293 cells coexpressing TRPML3 with TRPML1; details: 10 µM
T1 sequence (Q8TDD5 1-553): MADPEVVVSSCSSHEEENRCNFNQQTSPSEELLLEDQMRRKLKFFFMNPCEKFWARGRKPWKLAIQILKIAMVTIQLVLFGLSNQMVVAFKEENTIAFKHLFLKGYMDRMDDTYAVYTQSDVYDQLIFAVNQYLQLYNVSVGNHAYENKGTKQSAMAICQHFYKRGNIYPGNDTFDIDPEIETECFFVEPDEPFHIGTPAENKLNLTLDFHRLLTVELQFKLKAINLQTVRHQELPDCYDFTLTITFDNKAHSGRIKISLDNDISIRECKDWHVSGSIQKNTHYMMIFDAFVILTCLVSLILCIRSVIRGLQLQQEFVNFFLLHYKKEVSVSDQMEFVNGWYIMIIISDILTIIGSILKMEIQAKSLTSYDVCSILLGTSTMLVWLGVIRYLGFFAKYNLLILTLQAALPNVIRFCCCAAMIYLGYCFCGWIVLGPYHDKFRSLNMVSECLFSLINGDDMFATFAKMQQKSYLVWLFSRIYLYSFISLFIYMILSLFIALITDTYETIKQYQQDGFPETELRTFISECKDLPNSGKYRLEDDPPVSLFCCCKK
Method in brief: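 Human TRPML3 and TRPML1 were transiently coexpressed in HEK293 cells (Genejammer) and imaged 24 h post-transfection. Cells on glass coverslips were loaded with 4 μM fura-2-AM in bath solution (mM: 138 NaCl, 6 KCl, 2 MgCl₂, 2 CaCl₂, 10 HEPES, 5.5 D-glucose, pH 7.4) and read on a monochromator imaging system. Test compound was 10 μM. Mean ± SEM, n≥3 independent experiments, 20–30 cells each.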

[2] = target: T2, TRPML3 coexpressed with dynamin (Homo sapiens, UniProt Q8TDD5); experiment: Calcium imaging, HEK293 cells coexpressing wild type dynamin with TRPML3; details: compared to control experiments
T2 sequence (Q8TDD5 1-553): T1 sequence (Q8TDD5 1-553)
Method in brief: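 HEK293 cells were transiently cotransfected (Genejammer) with wild-type dynamin and TRPML3 and imaged 24 h later. Cells on glass coverslips were loaded with 4 µM fura-2-AM in bath solution (mM: 138 NaCl, 6 KCl, 2 MgCl2, 2 CaCl2, 10 HEPES, 5.5 D-glucose; pH 7.4). Responses to activators were compared with control transfections.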

TRPML2 = target: T3, TRPML2 (Homo sapiens, UniProt Q8IZK6); experiment: Fura-2 calcium imaging, HEK293 cells expressing TRPML2; details: 10 µM
T3 sequence (Q8IZK6 1-566): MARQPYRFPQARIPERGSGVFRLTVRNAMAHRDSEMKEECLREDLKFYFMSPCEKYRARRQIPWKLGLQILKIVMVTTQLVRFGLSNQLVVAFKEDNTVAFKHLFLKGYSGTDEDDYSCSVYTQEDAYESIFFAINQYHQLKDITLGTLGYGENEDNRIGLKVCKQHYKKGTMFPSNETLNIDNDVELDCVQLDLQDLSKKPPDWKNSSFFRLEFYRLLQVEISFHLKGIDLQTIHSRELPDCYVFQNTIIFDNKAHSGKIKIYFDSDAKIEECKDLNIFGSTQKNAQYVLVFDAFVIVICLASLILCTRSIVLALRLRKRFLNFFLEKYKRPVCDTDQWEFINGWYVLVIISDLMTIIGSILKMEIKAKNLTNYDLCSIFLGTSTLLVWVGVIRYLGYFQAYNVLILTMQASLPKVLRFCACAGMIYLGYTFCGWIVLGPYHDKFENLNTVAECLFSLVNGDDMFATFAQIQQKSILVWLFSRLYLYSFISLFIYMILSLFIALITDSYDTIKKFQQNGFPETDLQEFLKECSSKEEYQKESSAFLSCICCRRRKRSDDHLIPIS
Method in brief: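 HEK293 cells were transiently transfected (Genejammer) with the human channel construct or YFP control and measured 24 h later. Cells on glass coverslips were loaded with 4 µM fura-2-AM in bath solution (mM: 138 NaCl, 6 KCl, 2 MgCl2, 2 CaCl2, 10 HEPES, 5.5 D-glucose; pH 7.4). Compounds were applied at 10 µM and the F340/F380 ratio recorded. Values are mean ± SEM, n≥3.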

## Cc1cc(C)c(C2=NOC3C4CCC(C4)C23)c(C)c1 (stereo not drawn) [SN-2, 5-mesityl-3-oxa-4-azatricyclo[5.2.1.0∼2,6∼]dec-4-ene]
[1]
  calcium imaging response when TRPML1 was coexpressed with TRPML3: strong reduction of the calcium imaging responses
[2]
  response when wild type dynamin coexpressed with TRPML3 in HEK293 cells: reduction in response
TRPML2
  response in HEK293 cells expressing TRPML2: did not show any activity
